Calls of active or inactive are those of the source. The rule behind the calls is not given here.
Key:
Integrin alpha-5/beta-1 = Integrin alpha-5/beta-1 (Homo sapiens, UniProt P05556+P08648); experiment: Inhibition of fibronectin binding to soluble alpha5beta1 integrin (unknown origin) after 1 hr by ELISA; assay type: protein-complex assay
Integrin alpha-V/beta-3 = Integrin alpha-V/beta-3 (Homo sapiens, UniProt P05106+P06756); experiment: Inhibition of vitronectin binding to human alphaVbeta3 integrin after 1 hr by ELISA; assay type: protein-complex assay
Chain of Integrin alpha-V/beta-3 (P05106 27-788 limits assumed): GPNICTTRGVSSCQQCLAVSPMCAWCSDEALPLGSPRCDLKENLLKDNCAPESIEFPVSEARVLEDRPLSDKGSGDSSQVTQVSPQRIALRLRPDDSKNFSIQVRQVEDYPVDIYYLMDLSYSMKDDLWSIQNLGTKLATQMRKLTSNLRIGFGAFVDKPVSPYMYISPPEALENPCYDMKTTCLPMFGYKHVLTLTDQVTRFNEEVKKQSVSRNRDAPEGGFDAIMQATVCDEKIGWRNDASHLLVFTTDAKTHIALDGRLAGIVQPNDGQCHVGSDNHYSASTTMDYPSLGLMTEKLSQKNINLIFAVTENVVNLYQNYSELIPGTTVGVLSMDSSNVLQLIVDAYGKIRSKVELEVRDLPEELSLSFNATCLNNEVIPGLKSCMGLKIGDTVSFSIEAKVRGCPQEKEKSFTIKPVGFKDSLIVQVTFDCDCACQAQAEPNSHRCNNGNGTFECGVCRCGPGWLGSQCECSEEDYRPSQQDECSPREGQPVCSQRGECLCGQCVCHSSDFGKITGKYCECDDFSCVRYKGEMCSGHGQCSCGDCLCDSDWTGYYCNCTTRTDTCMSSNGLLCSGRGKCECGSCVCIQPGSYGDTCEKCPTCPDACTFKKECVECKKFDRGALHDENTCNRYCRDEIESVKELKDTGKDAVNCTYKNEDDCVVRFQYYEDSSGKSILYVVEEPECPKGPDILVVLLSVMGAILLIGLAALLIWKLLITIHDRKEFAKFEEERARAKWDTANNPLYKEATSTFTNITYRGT
Chain of Integrin alpha-V/beta-3 (P06756 31-889 limits assumed): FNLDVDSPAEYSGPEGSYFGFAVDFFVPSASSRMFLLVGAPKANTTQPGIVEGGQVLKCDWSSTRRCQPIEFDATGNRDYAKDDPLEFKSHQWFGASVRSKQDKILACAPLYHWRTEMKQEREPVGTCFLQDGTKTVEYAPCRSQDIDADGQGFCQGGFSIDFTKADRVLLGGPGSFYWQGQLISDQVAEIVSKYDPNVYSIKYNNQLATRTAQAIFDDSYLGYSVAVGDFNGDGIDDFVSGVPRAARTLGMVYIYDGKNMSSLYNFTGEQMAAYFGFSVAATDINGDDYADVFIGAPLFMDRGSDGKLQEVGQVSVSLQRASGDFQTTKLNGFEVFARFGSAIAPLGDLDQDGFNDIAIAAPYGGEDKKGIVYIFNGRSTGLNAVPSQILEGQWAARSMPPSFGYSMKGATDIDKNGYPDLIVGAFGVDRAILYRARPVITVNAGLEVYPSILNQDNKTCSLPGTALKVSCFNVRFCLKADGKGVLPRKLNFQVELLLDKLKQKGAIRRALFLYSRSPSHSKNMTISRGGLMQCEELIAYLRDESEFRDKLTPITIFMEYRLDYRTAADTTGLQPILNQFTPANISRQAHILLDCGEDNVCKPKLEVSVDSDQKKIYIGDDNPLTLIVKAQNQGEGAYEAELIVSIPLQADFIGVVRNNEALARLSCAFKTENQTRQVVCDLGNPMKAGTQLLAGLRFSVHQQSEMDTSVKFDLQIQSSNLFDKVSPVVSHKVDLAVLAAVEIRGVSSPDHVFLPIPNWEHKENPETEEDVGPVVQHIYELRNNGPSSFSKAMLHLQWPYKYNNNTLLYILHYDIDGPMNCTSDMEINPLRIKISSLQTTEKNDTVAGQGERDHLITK
Chain of Integrin alpha-V/beta-3 (P06756 891-1048 limits assumed): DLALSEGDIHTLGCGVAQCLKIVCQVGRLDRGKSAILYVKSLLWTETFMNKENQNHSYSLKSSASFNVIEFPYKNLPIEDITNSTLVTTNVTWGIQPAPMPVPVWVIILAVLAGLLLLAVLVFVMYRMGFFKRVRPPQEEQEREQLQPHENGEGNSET
Procedure, shortened: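 Plates coated overnight at 4 °C with vitronectin 1.0 μg/mL in carbonate buffer pH 9.6, blocked 1 h with TSB (Ca2+, Mg2+, Mn2+, 1% BSA). Soluble human αvβ3 (final 1.0 μg/mL) with inhibitor (final 0.128–400 nM) 1 h at room temperature; detection by anti-CD51/61 then peroxidase secondary, absorbance 405 nm. Duplicates; IC50 from curve inflection point; internal standard per plate.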

Protein Mdm4 = molecular target: T1, Protein Mdm4 (Homo sapiens, UniProt O15151); experiment: Displacement of p53 from MDM4 in human SHSY-5Y cells incubated for 10 mins by sandwich ELISA method; assay type: cell-based
T1 sequence (O15151 whole entry): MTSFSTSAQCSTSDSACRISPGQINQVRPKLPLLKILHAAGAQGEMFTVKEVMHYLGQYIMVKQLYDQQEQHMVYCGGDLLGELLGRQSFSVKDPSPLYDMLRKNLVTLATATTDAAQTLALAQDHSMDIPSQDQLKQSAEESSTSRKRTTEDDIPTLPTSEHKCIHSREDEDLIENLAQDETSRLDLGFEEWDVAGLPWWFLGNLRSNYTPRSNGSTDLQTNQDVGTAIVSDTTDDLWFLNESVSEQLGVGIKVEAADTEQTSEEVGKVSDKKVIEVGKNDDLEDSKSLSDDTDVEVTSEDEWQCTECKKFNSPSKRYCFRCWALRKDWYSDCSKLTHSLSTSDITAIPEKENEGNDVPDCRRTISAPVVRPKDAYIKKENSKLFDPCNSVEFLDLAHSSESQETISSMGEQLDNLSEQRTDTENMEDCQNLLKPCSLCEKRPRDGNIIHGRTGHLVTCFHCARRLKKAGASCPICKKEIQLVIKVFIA

[1] = molecular target: E3 ubiquitin-protein ligase Mdm2 (Homo sapiens, UniProt Q00987); experiment: Displacement of p53 from MDM2 in human U87MG cells incubated for 10 mins by sandwich ELISA method; assay type: cell-based
Chain of E3 ubiquitin-protein ligase Mdm2 (Q00987 whole entry): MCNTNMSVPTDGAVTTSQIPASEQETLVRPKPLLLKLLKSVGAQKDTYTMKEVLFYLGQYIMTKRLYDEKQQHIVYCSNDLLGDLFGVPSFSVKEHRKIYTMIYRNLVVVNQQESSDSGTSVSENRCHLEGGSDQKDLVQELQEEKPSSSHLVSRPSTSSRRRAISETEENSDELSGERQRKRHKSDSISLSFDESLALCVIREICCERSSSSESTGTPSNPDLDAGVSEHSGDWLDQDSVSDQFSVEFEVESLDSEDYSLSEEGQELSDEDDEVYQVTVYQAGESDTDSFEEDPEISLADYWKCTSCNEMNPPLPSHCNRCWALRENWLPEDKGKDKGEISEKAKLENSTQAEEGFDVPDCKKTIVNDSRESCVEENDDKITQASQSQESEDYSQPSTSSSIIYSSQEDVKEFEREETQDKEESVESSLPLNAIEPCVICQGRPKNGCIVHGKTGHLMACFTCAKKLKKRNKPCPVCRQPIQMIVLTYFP

U-87 MG [2] = experiment: Antiproliferative activity against human U87MG cells at 100 nM after 72 hrs in presence of alphaVbeta3 inhibitor cilengitide by MTS assay; assay type: functional, cell-based; details: U-87MG ATCC
Procedure, shortened: (§1)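 Cells seeded ~5000 cells/cm2, after 24 h medium replaced with compound in DMSO (DMSO 1% v/v in controls), alone or in combination at 100 nM each, or concentration series (U87MG 1–100 nM). 72 h exposure; proliferation read by MTS, expressed as % of DMSO control (mean ± SEM, N = 3); IC50 from sigmoid dose–response fit.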

U-87 MG [3] = experiment: Antiproliferative activity against human U87MG cells at 100 nM after 72 hrs by MTS assay; assay type: functional, cell-based; details: U-87MG ATCC; procedure, shortened: as §1
U-87 MG [4] = experiment: Anti-invasive activity in human U87MG cells at 10 uM after 24 hrs in presence of MDM4 inhibitor SJ-1722550 and alphaVbeta3 inhibitor cilengitide by transwell assay; assay type: functional, cell-based; details: U-87MG ATCC
Procedure, shortened: (§2)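 U87MG cells suspended in serum-free medium (60,000 cells), treated at 10 μM (each agent at 10 μM when combined), placed in upper chamber of Matrigel-coated (0.32 mg/mL) transwell; lower chamber RPMI with 10% FBS. Invasion 24 h at 37 °C; cells on lower membrane surface fixed with p-formaldehyde, crystal violet stained, counted in five random fields per filter. Mean ± SEM vs DMSO control.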

U-87 MG [5] = experiment: Anti-invasive activity in human U87MG cells at 10 uM after 24 hrs by transwell assay; assay type: functional; details: U-87MG ATCC; procedure, shortened: as §2
U-87 MG [6] = experiment: Antiproliferative activity against human U87MG cells at 100 nM after 72 hrs in presence of alphaVbeta3 inhibitor cilengitide and MDM4 inhibitor SJ-1722550 by MTS assay; assay type: functional, cell-based; details: U-87MG ATCC; procedure, shortened: as §1

Chain of Integrin alpha-5/beta-1 (P05556 21-798 limits assumed): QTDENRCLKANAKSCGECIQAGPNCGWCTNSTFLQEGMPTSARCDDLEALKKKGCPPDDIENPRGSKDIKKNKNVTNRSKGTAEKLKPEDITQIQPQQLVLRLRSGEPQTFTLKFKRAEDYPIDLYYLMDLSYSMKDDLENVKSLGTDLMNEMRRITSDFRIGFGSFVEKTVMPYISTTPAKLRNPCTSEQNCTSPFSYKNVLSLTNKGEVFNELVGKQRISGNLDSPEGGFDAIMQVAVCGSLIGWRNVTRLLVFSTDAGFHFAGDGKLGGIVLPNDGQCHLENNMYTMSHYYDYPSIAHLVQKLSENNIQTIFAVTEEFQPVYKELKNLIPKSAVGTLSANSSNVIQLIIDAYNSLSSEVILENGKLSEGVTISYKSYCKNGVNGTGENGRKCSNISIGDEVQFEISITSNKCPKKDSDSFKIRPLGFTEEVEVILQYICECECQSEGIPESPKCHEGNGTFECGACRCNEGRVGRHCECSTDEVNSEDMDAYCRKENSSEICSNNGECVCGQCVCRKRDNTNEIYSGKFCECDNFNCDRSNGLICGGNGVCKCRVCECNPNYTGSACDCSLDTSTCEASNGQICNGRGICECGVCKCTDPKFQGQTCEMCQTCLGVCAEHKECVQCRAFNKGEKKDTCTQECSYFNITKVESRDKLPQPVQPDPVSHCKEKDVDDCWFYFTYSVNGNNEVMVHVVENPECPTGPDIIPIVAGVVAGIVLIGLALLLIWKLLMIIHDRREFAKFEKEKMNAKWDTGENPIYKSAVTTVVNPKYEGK
Chain of Integrin alpha-5/beta-1 (P08648 42-894 limits assumed): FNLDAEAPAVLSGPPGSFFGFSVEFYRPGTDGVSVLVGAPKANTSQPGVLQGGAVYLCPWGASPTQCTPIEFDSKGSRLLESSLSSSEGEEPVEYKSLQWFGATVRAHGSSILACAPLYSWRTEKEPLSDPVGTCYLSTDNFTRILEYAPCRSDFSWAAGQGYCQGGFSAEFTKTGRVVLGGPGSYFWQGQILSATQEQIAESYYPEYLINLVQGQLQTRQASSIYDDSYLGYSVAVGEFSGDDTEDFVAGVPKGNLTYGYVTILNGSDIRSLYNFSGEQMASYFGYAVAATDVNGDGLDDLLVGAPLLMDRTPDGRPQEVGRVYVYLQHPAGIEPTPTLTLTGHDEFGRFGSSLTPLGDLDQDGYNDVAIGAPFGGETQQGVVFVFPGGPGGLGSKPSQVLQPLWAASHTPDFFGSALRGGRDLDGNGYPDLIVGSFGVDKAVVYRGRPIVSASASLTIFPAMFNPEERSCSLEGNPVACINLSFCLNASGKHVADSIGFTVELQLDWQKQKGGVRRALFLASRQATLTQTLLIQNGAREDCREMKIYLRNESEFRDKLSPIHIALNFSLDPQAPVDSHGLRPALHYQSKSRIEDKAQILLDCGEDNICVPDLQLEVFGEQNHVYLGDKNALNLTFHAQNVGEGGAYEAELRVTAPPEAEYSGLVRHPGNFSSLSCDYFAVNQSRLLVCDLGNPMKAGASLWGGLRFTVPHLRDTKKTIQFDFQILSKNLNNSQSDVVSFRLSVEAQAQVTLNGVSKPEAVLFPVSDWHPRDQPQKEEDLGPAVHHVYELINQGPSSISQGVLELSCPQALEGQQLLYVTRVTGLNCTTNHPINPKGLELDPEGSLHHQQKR
Chain of Integrin alpha-5/beta-1 (P08648 895-1049 limits assumed): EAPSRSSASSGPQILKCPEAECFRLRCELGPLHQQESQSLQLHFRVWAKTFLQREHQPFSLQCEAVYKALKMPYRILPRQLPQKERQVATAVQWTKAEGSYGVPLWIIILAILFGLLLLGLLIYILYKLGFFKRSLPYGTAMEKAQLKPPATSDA

Compound	IC50 (Integrin alpha-5/beta-1) [nM]	IC50 (Integrin alpha-V/beta-3) [nM]	IC50 (Protein Mdm4) [nM]	further results
N=C(N)Nc1cccc(C(=O)NCC(=O)N[C@@H](CC(=O)O)C(=O)NCc2ccc(-c3ccccc3)cc2)c1	41	1.7	> 1000	–
COc1ccc(C2=N[C@H](c3ccc(Cl)cc3)[C@H](c3ccc(Cl)cc3)N2C(=O)N2CCNC(=O)C2)c(OC(C)C)c1	–	–	–	Activity (U-87 MG [2]): Active; Activity (U-87 MG [3]): inactive; Activity (U-87 MG [4]): Active; Activity (U-87 MG [5]): inactive; Activity (U-87 MG [6]): Active
C[C@@H](NC(=O)[C@H](CC(=O)O)NC(=O)CNC(=O)c1cccc(NC(=N)N)c1)c1ccccc1	45	1.6	–	–
N=C(N)Nc1cccc(C(=O)NCC(=O)N[C@@H](CC(=O)O)C(=O)NCc2ccc(Cl)cc2)c1	48	1.3	–	–

Continued, in another order:

IC50 (Integrin alpha-5/beta-1) [nM]	IC50 (Integrin alpha-V/beta-3) [nM]	IC50 (Protein Mdm4) [nM]	Compound	further results
22	4.5	–	N=C(N)Nc1cccc(C(=O)NCC(=O)N[C@@H](CC(=O)O)C(=O)Nc2cccc3ccccc23)c1	–
36	4	> 1000	N=C(N)Nc1cccc(C(=O)NCC(=O)N[C@@H](CC(=O)O)C(=O)NCCc2c[nH]c3ccccc23)c1	–
18	1.2	> 1000	N=C(N)Nc1cccc(C(=O)NCC(=O)N[C@@H](CC(=O)O)C(=O)NCc2cccc(-c3ccccc3)c2)c1	–
22	0.91	–	N=C(N)Nc1cccc(C(=O)NCC(=O)N[C@@H](CC(=O)O)C(=O)NCC(c2ccccc2)c2ccccc2)c1	IC50 [1]: > 1000 nM
28	2.8	–	N=C(N)Nc1cccc(C(=O)NCC(=O)N[C@@H](CC(=O)O)C(=O)NCCc2ccccc2)c1	–

Reference: ChEMBL document CHEMBL4138308, “Simultaneous Targeting of RGD-Integrins and Dual Murine Double Minute Proteins in Glioblastoma Multiforme” (J Med Chem, 2018)
